Among the data in PubChem BioAssay AID493051 (Broad Institute, 2011) are AC50 and activity change, negative = viability loss values, retold here.

The source made the active and inactive calls.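 Rule for the calls: active = viability loss with dose, its half-maximal concentration at most ten times the top valid tested dose; inconclusive = flat viability loss of 30 to 70 percent, or poor fit; inactive = the rest.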

Broadly, the AC50 is the concentration giving half of the maximal activity seen.

One test relates to BJeH fibroblast viability, Alamar Blue fluorescence, 48 h. Description: cytotoxicity in BJeH fibroblasts, dose response, counter-screen for Ras selective lethality project, BJeH cells, dry powder, set 2 (AID 493051).
Conditions: not given
Put shortly:
(§1)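 Test system: BJeH cells, BJ human fibroblasts immortalized with hTERT; quantity: 1000 BJeH cells per well; doses: compound as a 2-fold dilution series; times: 48 h 37 °C compound exposure, ~16 h Alamar Blue development; measured by: Alamar Blue fluorescence, excitation 544 nm, emission 590 nm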
Take `O=C(c1ccc([N+](=O)[O-])o1)N1CCN(C(c2ccccc2)c2ccccc2)CC1`: the AC50 was 17.7 µM. The same measure, in the same setting: next, `O=C(c1ccc([N+](=O)[O-])o1)N1CCN(C(c2ccc(F)cc2)c2ccc(F)cc2)CC1`: 11.8 µM. Take `O=C(NCCNC(c1ccccc1)c1ccccc1)c1ccc([N+](=O)[O-])o1`: the AC50 is 3.33 µM. Take `Cc1onc(C(=O)N2CCCN(C(c3ccccc3)c3ccccc3)CC2)c1[N+](=O)[O-]`: the AC50 is 5.13 µM.

As to `O=C(c1ccc([N+](=O)[O-])o1)N1CCCN(C(c2ccccc2)c2ccccc2)CC1`, the AC50 was 63.2 µM.

For the compound `Cc1onc(C(=O)N2CCN(C(c3ccc(Cl)cc3)c3ccc(Cl)cc3)CC2)c1[N+](=O)[O-]`, the AC50 is 0.628 µM. For `Cc1onc(C(=O)N2CCN(C(c3ccc(F)cc3)c3ccc(F)cc3)CC2)c1[N+](=O)[O-]`, the AC50 was 1.49 µM. Regarding `Cc1onc(C(=O)N2CCN(C(c3ccccc3)c3ccccc3)CC2)c1[N+](=O)[O-]`, the AC50 was 7.89 µM. For the compound `COc1ccc(C(c2ccc(OC)cc2)N2CCN(C(=O)c3noc(C)c3[N+](=O)[O-])CC2)cc1`, the concentration at half-maximal activity (AC50) was 9.36 µM. Still for that read-out and setting: next, `COc1ccc(C(c2ccc(OC)cc2)N2CCN(C(=O)c3ccc([N+](=O)[O-])o3)CC2)cc1`: 6.29 µM.

For the compound `Cc1onc(C(=O)N2CCN(C(c3ccccc3)c3ccc(Cl)cc3)CC2)c1[N+](=O)[O-]` (stereo not given), the AC50 is 0.958 µM.

Test system in another test: not listed separately
The description is as above. As to conditions: BJeH fibroblast viability, Alamar Blue fluorescence, 48 h; at 48 µM (top of the series). Put shortly: as §1
(The colour change of resazurin is a common sign of viable cells or microbes.)
`CC(C)c1onc(C(=O)N2CCN(C(c3ccccc3)c3ccccc3)CC2)c1[N+](=O)[O-]`: the activity change, negative = viability loss is 18.4% (inactive).

Take `Cc1onc(C(=O)N2CCN(C(c3ccccc3)c3ccccc3)CC2)c1NS(C)(=O)=O`: the activity change, negative = viability loss was 8.49% (inactive).

`CC(=O)Nc1c(C(=O)N2CCN(C(c3ccccc3)c3ccccc3)CC2)noc1C`: the activity change, negative = viability loss is 15.6% (inactive). As for `Cc1ccc(C(=O)N2CCN(C(c3ccccc3)c3ccccc3)CC2)c([N+](=O)[O-])c1`, the activity change, negative = viability loss was 19.4% (inactive).

As to `Cc1onc(C(=O)N2CCN(C(c3ccccc3)c3ccccc3)CC2)c1N`, the activity change, negative = viability loss is 5.64% (inactive).

Consider `Cc1onc(C(=O)NCCNC(c2ccccc2)c2ccccc2)c1[N+](=O)[O-]`, for which the activity change, negative = viability loss was -6.54% (inactive). On to `Cc1onc(C(=O)N2CCN(C(c3ccccn3)c3ccccn3)CC2)c1[N+](=O)[O-]`, for which the activity change, negative = viability loss is -5.34% (inactive). On the same count and under the same terms, the same measure for `Cc1onc(C(=O)N2CCN(C(c3ccccc3)c3ccccc3)CC2)c1C`: 46.9% (inactive); for `Cc1onc(C(=O)N2CCN(C(c3ccccc3)c3ccccc3)CC2)c1Br`: 22.7% (inactive); for `Cc1onc(C(=O)N2CCN(C(c3ccncc3)c3ccncc3)CC2)c1[N+](=O)[O-]`: 4.32% (inactive). Same read-out and setting: next, `O=C(c1noc2ccccc12)N1CCN(C(c2ccccc2)c2ccccc2)CC1`: 27.9% (inactive). With `O=[N+]([O-])c1ccc(CN2CCN(C(c3ccccc3)c3ccccc3)CC2)o1`, the activity change, negative = viability loss is -9.67% (inactive). On to `Cc1oc(C)c(C(=O)N2CCN(C(c3ccccc3)c3ccccc3)CC2)c1C`, for which the activity change, negative = viability loss was 49.1% (inactive).

The same test, now with this note: BJeH fibroblast viability, Alamar Blue fluorescence, 48 h; at 68 µM (top of the series).
With `CCOC(=O)N1CCN(C(=O)c2noc(C)c2[N+](=O)[O-])CC1`, the activity change, negative = viability loss is 7.91% (inactive).

Regarding `Cc1onc(C(=O)N2CCOCC2)c1[N+](=O)[O-]`, the activity change, negative = viability loss was 10.9% (inactive). For the compound `COc1ccccc1N1CCN(C(=O)c2noc(C)c2[N+](=O)[O-])CC1`, the activity change, negative = viability loss is 10.7% (inactive). For the compound `Cc1onc(C(=O)N2CCN(Cc3ccccc3)CC2)c1[N+](=O)[O-]`, the activity change, negative = viability loss is 7.25% (inactive). With `Cc1onc(C(=O)NCc2ccc(F)cc2)c1[N+](=O)[O-]`, the activity change, negative = viability loss was 13.9% (inactive). Take `Cc1cc(C(=O)N2CCN(Cc3ccccc3)CC2)no1`: the activity change, negative = viability loss was 3.96% (inactive).
